Measured values reported in article PMC4110911 (Bioorganic & medicinal chemistry letters, 2014).

Columns and labels:
PKC = assay: PepTag non-radioactive PKC assay; assay type: biochemical; conditions: read-out: IC50 value, PKC; mean ± standard deviation, triplicate
[1] = system: liver transaminases, aspartate aminotransferase (AST) and alanine transaminase (ALT); assay: Plasma liver transaminase; assay type: in vivo; conditions: mice, 5 mg/kg daily by oral gavage for 75 days, vs control mice
[2] = Distribution of compound in tissues and plasma after chronic oral administration; assay type: in vivo; conditions: CD1 mice, oral gavage 5 mg/Kg daily for 75 days, n = 4
Procedure, shortened: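 CD1 mice: four treated, two untreated. Test compound was given by oral gavage at 5 mg/Kg once daily for 75 days. Brain, pancreas, liver, kidney, lung and plasma were then assayed for the compound by a previously reported procedure. Levels are in µM as mean ± standard deviation; ND = not detectable.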

Row | IC50 (PKC) [µM] | Concentration of 3, Kidney [2] [µM] | Concentration of 3, Liver [2] [µM] | Concentration of 3, Pancreases [2] [µM] | Concentration of 3, Plasma [2] [µM] | SMILES | ALT enzyme activity in plasma [1] | AST enzyme activity in plasma [1]
2 | 240 ± 21.2 | 16.1 ± 2.1 | 7.1 ± 0.6 | 26.5 ± 6.6 | 4.5 ± 0.3 | COc1cc(NCc2ccc(O)cc2)c2nccc(C)c2c1Oc1cccc(C(F)(F)F)c1 [Compound 3] | No significant difference | No significant difference
3 | 400 ± 13.7 |  |  |  |  | COc1cc(NCc2cccc3cccnc23)c2nccc(C)c2c1Oc1cccc(C(F)(F)F)c1 [Compound 7] |  | 

Row | SMILES | IC50 (PKC) [µM] | Concentration of 3, Kidney [2] [µM] | Concentration of 3, Liver [2] [µM] | Concentration of 3, Pancreases [2] [µM] | Concentration of 3, Plasma [2] [µM] | ALT enzyme activity in plasma [1] | AST enzyme activity in plasma [1]
4 | CN[C@@H]1C[C@H]2O[C@@](C)([C@@H]1OC)n1c3ccccc3c3c4c(c5c6ccccc6n2c5c31)C(=O)NC4 [Staurosporine, reference compound] | […] |  |  |  |  |  | 
